The subject of one data set is PC-3. Put plainly: Antiproliferative activity against human PC3 cells incubated for 48 to 72 hrs by MTT assay. It is filed as functional, cell-based. The procedure, abridged: (§1)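 MTT assay. Cells were grown in DMEM with 10% heat-inactivated FBS at 37°C under 5% CO₂. They were seeded at 5000/well in 5% FBS DMEM for 24 h, then given compound in DMSO at 0.1, 1, 10 and 100 µmol/L for 72 h (the table footnote says 48 h). MTT was added for 4 h, formazan was dissolved in DMSO and read at 570 nm. IC₅₀ was from ≥3 independent runs; >100 μM was given if 50% inhibition was not reached.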
(Tetrazolium assays rely on reduction of a dye to a coloured formazan, in cell work by metabolically active cells.)

The next data set relates to A549. Put plainly: Antiproliferative activity against human A549 cells incubated for 48 to 72 hrs by MTT assay. It is filed as functional, cell-based. The method, boiled down:
as §1

The next data set relates to SGC-7901. Nature of the data set: Antiproliferative activity against human SGC7901 cells incubated for 48 to 72 hrs by MTT assay. It is filed as functional, cell-based. The method, boiled down: as §1
In a further data set the test system is MCF7. Nature of the data set: Antiproliferative activity against human MCF7 cells incubated for 48 to 72 hrs by MTT assay. It is filed as functional, cell-based. The procedure, abridged:
as §1

For data set [1], the system named is HepG2. Nature of the data set: Antiproliferative activity against human HepG2 cells incubated for 48 to 72 hrs by MTT assay. Type of data set: functional, cell-based. The method, boiled down: as §1
The subject of a further data set is Mus musculus. Put plainly: Toxicity in Swiss mouse xenografted with human HepG2 cells assessed as reduction in body weight at 20 mg/kg, ip dosed every day for 14 days. It is filed as organism-based. As to conditions: in vivo, 336 h. The method, boiled down: (§2)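 Female Swiss mice (20-22 g) received 3×10⁶ HepG2 cells subcutaneously in the right flank. After 7-21 days they were randomised into groups of 6, including a saline control, and given daily intraperitoneal injections for 14 days. Body weight was recorded daily. Mice were killed on day 14, and tumour wet weight gave the % inhibition. Data are mean ± S.E.M.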
(A xenograft is tissue or cells of one species grown in another, often human tumour cells in immunodeficient mice.)

Data set [2] relates to HepG2. Put plainly: Antitumour activity against human HepG2 cells xenografted in Swiss mouse assessed as inhibition of tumor growth at 20 mg/kg, ip dosed every day for 14 days. It is filed as functional. As to conditions: 336 h, read-out: TGI. The method, boiled down: as §2

SMILES strings stand for the structures.

As to `COc1cc(/C=C/C(=O)OC[C@H]2O[C@H]3c4c(cc(O)c(OC)c4O)C(=O)O[C@@H]3[C@@H](O)[C@@H]2O)cc(OC)c1`, the IC50 (usually the concentration that gives 50% inhibition) worked out at 26.3 µM with PC-3; 12.3 µM in the data set with A549; 27.8 µM with SGC-7901; 6.25 µM with MCF7; 16.8 µM in the data set on HepG2 [1].

`COc1ccc(/C=C/C(=O)OC[C@H]2O[C@H]3c4c(cc(O)c(OC)c4O)C(=O)O[C@@H]3[C@@H](O)[C@@H]2O)cc1`: the IC50 was greater than 100 µM in the data set on PC-3; 26.4 µM in the data set on A549; 15.9 µM with SGC-7901; 18.7 µM with MCF7; 29.7 µM in the data set with HepG2 [1].

Consider `COc1ccc(/C=C/C(=O)OC[C@H]2O[C@H]3c4c(cc(O)c(OC)c4O)C(=O)O[C@@H]3[C@@H](O)[C@@H]2O)cc1OC`, for which the IC50 in the data set with PC-3 was greater than 100 µM; with A549, greater than 100 µM; in the data set with SGC-7901 it was 58.9 µM; with MCF7 it was greater than 100 µM; in the data set with HepG2 [1], 86.1 µM.

Regarding `COc1c(O)cc2c(c1O)[C@@H]1O[C@H](COC(=O)/C=C/c3ccc(Cl)c(Cl)c3)[C@@H](O)[C@H](O)[C@H]1OC2=O`, the IC50 in the data set on PC-3 is greater than 100 µM; in the data set with A549, 63.2 µM; in the data set with SGC-7901, greater than 100 µM; with MCF7, greater than 100 µM; in the data set on HepG2 [1], greater than 100 µM.

On to `COc1c(O)cc2c(c1O)[C@@H]1O[C@H](COC(=O)/C=C/c3ccc(F)cc3)[C@@H](O)[C@H](O)[C@H]1OC2=O`, for which the IC50 was 22.9 µM with PC-3; greater than 100 µM in the data set with A549; greater than 100 µM with SGC-7901; 35.8 µM with MCF7; 17.2 µM in the data set on HepG2 [1].

Turning to `COc1c(O)cc2c(c1O)[C@@H]1O[C@H](COC(=O)/C=C/c3ccc(Cl)cc3)[C@@H](O)[C@H](O)[C@H]1OC2=O`, the half-maximal inhibitory concentration (IC50) with PC-3 was 86.5 µM; in the data set with A549, greater than 100 µM; in the data set with SGC-7901, greater than 100 µM; with MCF7, greater than 100 µM; with HepG2 [1], greater than 100 µM.

For the compound `COc1c(O)cc2c(c1O)[C@@H]1O[C@H](COC(=O)/C=C/c3ccc(C)c(C)c3)[C@@H](O)[C@H](O)[C@H]1OC2=O`, the 50% inhibitory concentration (IC50) was greater than 100 µM with PC-3; greater than 100 µM in the data set on A549; greater than 100 µM with SGC-7901; 59.5 µM with MCF7; greater than 100 µM in the data set on HepG2 [1].

`COc1c(O)cc2c(c1O)[C@@H]1O[C@H](CO)[C@@H](O)[C@H](O)[C@H]1OC2=O` [BERGENIN]: the 50% inhibitory concentration (IC50) was greater than 100 µM with PC-3; 77.3 µM in the data set on A549; 23.6 µM in the data set with SGC-7901; greater than 100 µM with MCF7; 34.6 µM in the data set with HepG2 [1].

With `COc1cc(/C=C/C(=O)OC[C@H]2O[C@H]3c4c(cc(O)c(OC)c4O)C(=O)O[C@@H]3[C@@H](O)[C@@H]2O)cc(OC)c1OC`, the half-inhibitory concentration (IC50) came to 12.1 µM with PC-3; 5.46 µM with A549; 7.53 µM in the data set on SGC-7901; 11.7 µM in the data set on MCF7; 6.62 µM with HepG2 [1].

In the case of `COc1c(O)cc2c(c1O)[C@@H]1O[C@H](COC(=O)/C=C/c3ccccc3)[C@@H](O)[C@H](O)[C@H]1OC2=O`, the half-inhibitory concentration (IC50) was 13.5 µM in the data set on PC-3; 56.9 µM in the data set on A549; 9.67 µM in the data set with SGC-7901; greater than 100 µM in the data set on MCF7; 18.5 µM in the data set with HepG2 [1].

Consider `COc1c(O)cc2c(c1O)[C@@H]1O[C@H](COC(=O)/C=C/c3cc([N+](=O)[O-])cc([N+](=O)[O-])c3)[C@@H](O)[C@H](O)[C@H]1OC2=O`, for which the IC50 in the data set with PC-3, with A549, in the data set on SGC-7901, with MCF7 and in the data set on HepG2 [1] was greater than 100 µM throughout.

On to `COc1c(O)cc2c(c1O)[C@@H]1O[C@H](COC(=O)/C=C/c3ccc(C)cc3)[C@@H](O)[C@H](O)[C@H]1OC2=O`, for which the IC50 is 30.2 µM in the data set with PC-3; 10.3 µM in the data set with A549; 11.4 µM in the data set on SGC-7901; 20.2 µM in the data set with MCF7; greater than 100 µM with HepG2 [1].

`COc1c(O)cc2c(c1O)[C@@H]1O[C@H](COC(=O)/C=C/c3ccc([N+](=O)[O-])cc3)[C@@H](O)[C@H](O)[C@H]1OC2=O`: the IC50 with PC-3, with A549, in the data set on SGC-7901, in the data set with MCF7 and with HepG2 [1] was greater than 100 µM each time.

For the compound `O=c1[nH]cc(F)c(=O)[nH]1` [FLUOROURACIL], the half-maximal inhibitory concentration (IC50) amounted to 38.6 µM in the data set on PC-3; 10.7 µM with A549; 13.2 µM with SGC-7901; 7.67 µM in the data set with MCF7; 17.4 µM with HepG2 [1]. In the data set on Mus musculus, the Activity result was “Toxic”. Moreover, the inhibition in vivo at 20 mg/kg in the data set with HepG2 [2] was 52.2%.

With `COc1c(O)cc2c(c1O)[C@@H]1O[C@H](COC(=O)/C=C/c3cc(F)cc(F)c3)[C@@H](O)[C@H](O)[C@H]1OC2=O`, the IC50 was 46.2 µM with PC-3; 28.4 µM in the data set on A549; greater than 100 µM with SGC-7901; 72.1 µM in the data set with MCF7; greater than 100 µM with HepG2 [1].

The values above are taken from ChEMBL document CHEMBL4270489, “Synthesis and in vitro and in vivo antitumour activity study of 11-hydroxyl esterified bergenin/cinnamic acid hybrids” (Eur J Med Chem, 2017).
